Results on five molecules are retold here after BindingDB's records for doi:10.1021/jm950682e (Institute De Recherches Servier, 1996).

The test deals with T1, B2 bradykinin receptor (Oryctolagus cuniculus, UniProt Q28642).
T1 sequence (Q28642 whole entry): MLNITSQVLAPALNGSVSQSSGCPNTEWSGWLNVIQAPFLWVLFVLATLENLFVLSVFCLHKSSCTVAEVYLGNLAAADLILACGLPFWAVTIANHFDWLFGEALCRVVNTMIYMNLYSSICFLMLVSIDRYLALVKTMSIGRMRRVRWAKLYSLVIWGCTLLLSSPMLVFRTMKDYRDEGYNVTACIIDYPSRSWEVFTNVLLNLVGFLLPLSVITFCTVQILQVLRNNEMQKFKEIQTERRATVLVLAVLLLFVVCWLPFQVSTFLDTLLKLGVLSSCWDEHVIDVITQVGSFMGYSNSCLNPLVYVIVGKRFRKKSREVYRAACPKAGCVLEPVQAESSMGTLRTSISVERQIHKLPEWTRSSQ
Briefly: In vitro antagonistic activity against kinin-induced rabbit jugular vein contraction. In outline:
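Rabbit jugular vein rings (B2 tissue), reference KCl 60 mM contraction then 45 min rest; antagonist, usually 10-7, 10^-6 and 10^-5 M, incubated 45 min before cumulative bradykinin; one curve per ring; pA2 by Tallarida's method with Schild slope constrained to unity, or pKB from EC50 ratio when activity appeared only at 10^-5 M.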

Numbered stars: 1 amine (or outer) side, 2 acyl side, 3 side chain; on linkers, the order of the positions; unused ones are H or OH. Square brackets hold non-standard residues; d marks the D form. Peptide text beside a SMILES is read from it. * marks the point of attachment. Pentanoyl(5-guanidino) = NC(N)=NCCCCC(=O)*; NH(CH2)9CO = O=C(CCCCCCCCCN[*:1])[*:2]; Oic = O=C(O)[CH]1C[CH]2CCCC[CH]2N1; Tic = O=C(O)[CH]1Cc2ccccc2CN1; 2Thi = N[CH](Cc1cccs1)C(=O)O; X2 = N=C(N)NCCCCCC(=O)*; GABA = NCCCC(=O)O

One may read the Kd as the concentration at which binding is half-saturated. Higher therefore signals a looser complex. The molecule `N=C(N)NCCCC(NC(=O)C1CC2CCCCC2N1C(=O)C1Cc2ccccc2CN1C(=O)C(Cc1ccccc1)NC(=O)CCCN)C(=O)O` (stereo not given) (H-[GABA]F[Tic][Oic]R-OH; configuration not given here) displayed a dissociation constant Kd of 363 nM.
The value for `N=C(N)NCCCC(NC(=O)C1CC2CCCCC2N1C(=O)C1Cc2ccccc2CN1C(=O)C(Cc1cccs1)NC(=O)CCCN)C(=O)O` (stereo not given) (H-[GABA][2Thi][Tic][Oic]R-OH; configuration not given here) was 251 nM; that for `N=C(N)NCCCCCC(=O)NC(Cc1cccs1)C(=O)N1Cc2ccccc2CC1C(=O)N1C(C(=O)NC(CCCNC(=N)N)C(=O)O)CC2CCCCC21` (stereo not given) (X2-[2Thi][Tic][Oic]R-OH; configuration not given here) was 3390 nM.
As to `N=C(N)NCCCC(NC(=O)C1CC2CCCCC2N1C(=O)C1Cc2ccccc2CN1C(=O)C(Cc1cccs1)NC(=O)CCCCCCCCCN)C(=O)O` (stereo not given) ({NH(CH2)9CO}-[2Thi][Tic][Oic]R-OH; configuration not given here), the affinity, expressed as Kd, was 468 nM.
The result for `N=C(N)NCCCCC(=O)NC(Cc1cccs1)C(=O)N1Cc2ccccc2CC1C(=O)N1C(C(=O)NC(CCCNC(=N)N)C(=O)O)CC2CCCCC21` (stereo not given) ({Pentanoyl(5-guanidino)}-[2Thi][Tic][Oic]R-OH; configuration not given here) reads 3020 nM.
